The record followed here is ChEMBL document CHEMBL4813946, “Discovery of novel 4-azaaryl-N-phenylpyrimidin-2-amine derivatives as potent and selective FLT3 inhibitors for acute myeloid leukaemia with FLT3 mutations” (Eur J Med Chem, 2021).

Assay [1] deals with T1, Receptor-type tyrosine-protein kinase FLT3 (Homo sapiens, UniProt P36888).
T1 sequence (P36888 whole entry): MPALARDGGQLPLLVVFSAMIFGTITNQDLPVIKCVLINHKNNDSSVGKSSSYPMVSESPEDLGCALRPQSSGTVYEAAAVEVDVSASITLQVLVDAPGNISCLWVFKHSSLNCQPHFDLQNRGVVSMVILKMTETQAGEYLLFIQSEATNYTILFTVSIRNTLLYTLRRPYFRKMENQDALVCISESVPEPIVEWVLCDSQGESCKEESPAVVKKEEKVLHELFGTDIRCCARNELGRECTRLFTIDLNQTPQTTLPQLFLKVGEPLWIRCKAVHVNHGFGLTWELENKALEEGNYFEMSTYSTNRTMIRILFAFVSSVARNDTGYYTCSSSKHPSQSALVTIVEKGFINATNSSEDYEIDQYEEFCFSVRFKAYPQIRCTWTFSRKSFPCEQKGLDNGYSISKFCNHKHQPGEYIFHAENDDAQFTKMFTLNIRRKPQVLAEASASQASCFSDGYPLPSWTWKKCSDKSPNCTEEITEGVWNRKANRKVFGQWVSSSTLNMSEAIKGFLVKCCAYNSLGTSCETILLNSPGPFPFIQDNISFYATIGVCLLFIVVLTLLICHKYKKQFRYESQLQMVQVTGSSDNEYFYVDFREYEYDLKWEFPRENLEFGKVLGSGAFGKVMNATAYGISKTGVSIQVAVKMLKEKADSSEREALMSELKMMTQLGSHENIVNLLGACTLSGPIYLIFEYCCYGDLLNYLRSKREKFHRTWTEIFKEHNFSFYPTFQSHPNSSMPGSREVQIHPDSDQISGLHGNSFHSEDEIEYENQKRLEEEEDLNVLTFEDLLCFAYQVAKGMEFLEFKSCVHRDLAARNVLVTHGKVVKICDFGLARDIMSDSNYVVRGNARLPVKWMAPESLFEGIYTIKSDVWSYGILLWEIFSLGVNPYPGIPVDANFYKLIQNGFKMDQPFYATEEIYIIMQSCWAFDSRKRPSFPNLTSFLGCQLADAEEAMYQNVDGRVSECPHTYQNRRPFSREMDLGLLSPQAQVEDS
Kind of assay: Inhibition of wild type FLT3 (unknown origin) using Glu/Tyr peptide substrate incubated for 120 mins measured after 40 mins incubation under dark by ADP-glo based luminescence assay. The method in brief:
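In-house ADP-Glo assay with poly(Glu,Tyr) 4:1 substrate in 40 mM Tris pH 7.5, 20 mM MgCl2, 50 µM DTT, 0.1 mg/mL BSA. Kinase at 20 nM. ADP-Glo reagent 40 min in the dark, detection reagent 30–40 min, then luminescence. Ki was derived from IC50 by Cheng-Prusoff.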
(In general: ADP-Glo first removes unused ATP, then detects ADP through luciferase.)

Assay [2] addresses Cyclin-dependent kinase 1/cyclin B1 (Homo sapiens, UniProt P06493). Kind of assay: Inhibition of CDK1/cyclin B (unknown origin) using histone 1 protein substrate incubated for 120 mins measured after 40 mins incubation under dark by ADP-glo based luminescence assay. Type of assay: protein-complex assay. The method in brief:
(§1)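 In-house ADP-Glo assay with 2 mM DMSO stocks. Kinases were CDK1/cyclin B at 1 nM, CDK2/cyclin E1 at 10 nM and CDK7/cyclin H/MAT1 at 40 nM. Substrate was histone 1 for CDK1 and CDK2, and a RNA pol II CTD peptide for CDK7. Compound at 8–10 concentrations, 1:3 serial, final DMSO 0.5%. Reactions ran 60–120 min at room temperature, then ADP-Glo reagent 40 min in the dark, then detection reagent 40 min, read by luminescence. Ki was derived from IC50 by Cheng-Prusoff.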

Assay [3] deals with Cyclin-dependent kinase 2/cyclin E1 (Homo sapiens, UniProt P24941). Nature of the assay: Inhibition of CDK2/cyclin E (unknown origin) using histone 1 protein substrate incubated for 120 mins measured after 40 mins incubation under dark by ADP-glo based luminescence assay. Type of assay: protein-complex assay. The method in brief:
as §1

For assay [4], the target named is CDK7/Cyclin H/MNAT1 (Homo sapiens, UniProt P50613). Kind of assay: Inhibition of CDK7/cyclin H/MAT1 (unknown origin) using HYSPTSPSYSPTSPSYSPTSPSKKKK-O substrate incubated for 120 mins measured after 40 mins incubation under dark by ADP-glo based luminescence assay. Type of assay: protein-complex assay. Summed up:
as §1

The subject of assay [5] is MV4-11. Nature of the assay: Antiproliferative activity against human MV4-11 cells incubated for 72 hrs by resazurin assay. The class given is functional. Summed up:
(§2)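 Cells seeded and pre-incubated 24 h at 37 °C, 5% CO2, then given a five-fold dilution series of compound (from 10 mM DMSO stock) in medium, in triplicate. Resazurin added after 72 h exposure, 4 h in dark at 37 °C. Fluorescence read at 570/585 nm, normalised to DMSO vehicle. GI50 by non-linear regression; mean ± SD of at least two replicates.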
Background: Resazurin is reduced to fluorescent resorufin, in cell work by metabolically active cells.

A short description of assay [6]: Inhibition of FLT3 ITD-NPOS mutant (unknown origin) incubated for 120 mins by ADP-glo based luminescence assay. Also noted: species or system Homo sapiens.
Assay [7] can be described thus: Inhibition of FLT3 ITD-W51 mutant (unknown origin) incubated for 120 mins by ADP-glo based luminescence assay. Details: species or system Homo sapiens.
Assay [8] concerns the target Receptor-type tyrosine-protein kinase FLT3 (Homo sapiens, UniProt P36888, D835Y). Kind of assay: Inhibition of FLT3 D835Y mutant (unknown origin) incubated for 120 mins by ADP-glo based luminescence assay.
A short description of assay [9]: Inhibition of FLT3 Y591-V592insVDFREYEYD mutant (unknown origin) incubated for 120 mins by ADP-glo based luminescence assay. Details: species or system Homo sapiens.
Assay [10] concerns the target Receptor-type tyrosine-protein kinase FLT3 (Homo sapiens, UniProt P36888, F594-R595INSR). Nature of the assay: Inhibition of FLT3 F594_R595insR mutant (unknown origin) incubated for 120 mins by ADP-glo based luminescence assay.
In assay [11] the target is Receptor-type tyrosine-protein kinase FLT3 (Homo sapiens, UniProt P36888, R595-E596INSEY). Nature of the assay: Inhibition of FLT3 R595_E596insEY mutant (unknown origin) incubated for 120 mins by ADP-glo based luminescence assay.
For assay [12], the system named is MV4-11. Kind of assay: Antiproliferative activity against human MV4-11 cells harboring FLT3-ITD mutant assessed as reduction in cell viability after 72 hrs by resazurin assay. The class given is functional. The method in brief:
as §2

Assay [13] is described as follows: Antiproliferative activity against human MOLM-13 cells harboring FLT3-ITD mutant assessed as reduction in cell viability after 72 hrs by resazurin assay. Type of assay: functional. The settings on record: MOLM-13, 72 h. Summed up: as §2
Assay [14] relates to NB-4. Nature of the assay: Antiproliferative activity against human NB-4 cells harboring wild type FLT3 assessed as reduction in cell viability after 72 hrs by resazurin assay. The class given is functional. Summed up:
as §2

Assay [15] relates to THP-1. Nature of the assay: Antiproliferative activity against human THP-1 cells harboring wild type FLT3 assessed as reduction in cell viability after 72 hrs by resazurin assay. Type of assay: functional. Summed up:
as §2

For assay [16], the system named is Jurkat. Nature of the assay: Antiproliferative activity against human Jurkat cells harboring FLT3 knockout gene assessed as reduction in cell viability after 72 hrs by resazurin assay. The class given is functional. Summed up:
as §2

In assay [17] the test system is K562. Kind of assay: Antiproliferative activity against human K562 cells harboring FLT3 knockout gene assessed as reduction in cell viability after 72 hrs by resazurin assay. The class given is functional. The method in brief:
as §2

Assay [18] relates to U-937. Nature of the assay: Antiproliferative activity against human U-937 cells harboring wild type/low FLT3 assessed as reduction in cell viability after 72 hrs by resazurin assay. The class given is functional. The method in brief:
as §2

Assay [19] deals with Receptor-type tyrosine-protein kinase FLT3 (Homo sapiens, UniProt P36888, ITD). Nature of the assay: Inhibition of FLT3 ITD mutant (unknown origin) using Glu/Tyr peptide substrate incubated for 80 mins measured after 40 mins incubation under dark by ADP-glo based luminescence assay.

Bounds are passed on as bounds.

Sequence of Cyclin-dependent kinase 1/cyclin B1 (P06493 whole entry): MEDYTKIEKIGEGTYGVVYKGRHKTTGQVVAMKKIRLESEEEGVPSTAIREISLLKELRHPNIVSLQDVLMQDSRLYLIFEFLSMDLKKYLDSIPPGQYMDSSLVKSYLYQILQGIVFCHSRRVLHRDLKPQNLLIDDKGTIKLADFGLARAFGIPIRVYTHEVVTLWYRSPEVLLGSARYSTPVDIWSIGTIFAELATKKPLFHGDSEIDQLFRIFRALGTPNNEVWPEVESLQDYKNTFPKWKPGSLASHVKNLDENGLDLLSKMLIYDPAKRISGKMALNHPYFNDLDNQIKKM
Sequence of Cyclin-dependent kinase 1/cyclin B1 (P14635 whole entry, further chain): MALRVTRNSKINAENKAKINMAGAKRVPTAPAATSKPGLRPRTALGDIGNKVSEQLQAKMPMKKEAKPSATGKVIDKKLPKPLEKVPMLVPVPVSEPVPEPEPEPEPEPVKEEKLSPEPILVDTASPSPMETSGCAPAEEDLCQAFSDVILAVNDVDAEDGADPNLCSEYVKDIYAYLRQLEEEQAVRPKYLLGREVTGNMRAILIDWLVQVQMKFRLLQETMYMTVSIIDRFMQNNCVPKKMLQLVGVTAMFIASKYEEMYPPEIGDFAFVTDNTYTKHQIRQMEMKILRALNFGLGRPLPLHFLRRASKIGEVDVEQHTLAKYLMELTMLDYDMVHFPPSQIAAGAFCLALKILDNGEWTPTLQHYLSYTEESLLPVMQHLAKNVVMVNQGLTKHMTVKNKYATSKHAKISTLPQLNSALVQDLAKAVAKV
Sequence of CDK7/Cyclin H/MNAT1 (P51946 whole entry): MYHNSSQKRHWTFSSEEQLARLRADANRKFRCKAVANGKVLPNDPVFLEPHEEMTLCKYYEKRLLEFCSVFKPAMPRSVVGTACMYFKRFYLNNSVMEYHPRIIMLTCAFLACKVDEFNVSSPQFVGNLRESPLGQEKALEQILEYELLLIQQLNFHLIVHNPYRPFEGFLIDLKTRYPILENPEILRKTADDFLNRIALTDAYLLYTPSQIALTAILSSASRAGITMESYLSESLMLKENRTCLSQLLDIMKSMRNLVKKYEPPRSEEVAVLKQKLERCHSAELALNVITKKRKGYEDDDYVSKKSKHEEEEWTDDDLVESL
Sequence of CDK7/Cyclin H/MNAT1 (P50613 whole entry): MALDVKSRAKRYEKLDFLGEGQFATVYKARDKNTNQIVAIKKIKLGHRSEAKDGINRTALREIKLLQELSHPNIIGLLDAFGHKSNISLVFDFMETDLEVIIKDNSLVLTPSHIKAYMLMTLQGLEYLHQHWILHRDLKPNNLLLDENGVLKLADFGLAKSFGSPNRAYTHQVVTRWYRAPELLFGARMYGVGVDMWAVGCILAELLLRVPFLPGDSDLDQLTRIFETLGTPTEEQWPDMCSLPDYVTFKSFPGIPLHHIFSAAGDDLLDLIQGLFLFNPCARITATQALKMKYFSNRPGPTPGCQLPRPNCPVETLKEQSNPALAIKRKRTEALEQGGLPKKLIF
Sequence of CDK7/Cyclin H/MNAT1 (P51948 whole entry, further chain): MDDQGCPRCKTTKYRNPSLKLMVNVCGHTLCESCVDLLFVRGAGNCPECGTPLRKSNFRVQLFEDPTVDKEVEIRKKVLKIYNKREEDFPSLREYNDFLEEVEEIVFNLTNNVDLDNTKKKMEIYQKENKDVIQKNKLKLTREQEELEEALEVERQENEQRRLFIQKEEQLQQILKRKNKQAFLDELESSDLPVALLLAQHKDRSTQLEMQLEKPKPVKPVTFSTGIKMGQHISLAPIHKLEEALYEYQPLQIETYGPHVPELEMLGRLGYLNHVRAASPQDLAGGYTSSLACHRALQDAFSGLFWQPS

`CC(=O)N1CCN(c2ccc(Nc3ncc(C#N)c(-c4n[nH]c5ccccc45)n3)cc2)CC1`: the Ki is 21 nM in assay [1]; 1650 nM in assay [2]; greater than 5000 nM in assay [3]; greater than 5000 nM in assay [4]; less than 0.3 nM in [6]; less than 0.3 nM in assay [7]. For the same compound, the Ki is less than 0.3 nM in assay [8]; less than 0.3 nM in [9]; less than 0.3 nM in [10]; less than 0.3 nM in [11]; 0.2 nM in assay [19]. Besides, the GI50 in assay [5] is 17 nM; in assay [12], 17 nM; in [13], 0.4 nM; in assay [14], 126 nM; in assay [15], 3040 nM; in [16], greater than 10000 nM. Further, the results for the GI50 in assay [17] and in assay [18] were 185 nM and greater than 10000 nM, respectively.

Broadly, the Ki is the dissociation constant of the complex between target and ligand, obtained from inhibition or displacement. A high value points to weaker binding. By GI50 is commonly meant the concentration giving 50% growth inhibition.
